The values that follow come from PubChem BioAssay.

Activity calls are given as the source filed them.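 The calls were made as follows, unless noted: active = visually confirmed hit in the image check and inhibition above 20%; inconclusive = visually confirmed hit but inhibition not above 20%; inactive = no visual hit in the image check.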

For orientation: inhibition means the drop in the measured response relative to a control, in per cent.

Assay [1] can be described thus: inhibitors of TNFa-induced NFkB p65 translocation, primary screen, imaging, HUVEC, MLSMR starter and 10KST1 sets (AID 438;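 active = inhibition above 20% together with a positive visual image hit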;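 also: compound added about 3h40 before a 20 min TNFalpha stimulation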;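 as to inhibition: signal is the nuclear over cytoplasmic p65 intensity ratio per well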). The conditions noted are these: HUVEC TNFa-induced p65 nuclear translocation; cell count: measured here: nuclei count (cytotoxicity indicator), at 2.08 µM; inhibition: at 2 µM, stronger effect = higher value, 0% TNFa-plus-vehicle, 100% no-TNFa wells.
Assay [2] is described as follows: inhibitors of mutant huntingtin aggregation, primary screen, imaging, exon1htt(103Q)mCFP cells, high-content imaging (AID 483;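 active = visual image review flags a hit and inhibition of aggregation exceeds 20%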;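 also: compound exposure lasted 3 days before fixation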;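 as to nuclei count: percent of the per-plate median nuclei count of sample wells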). The settings on record: exon1htt(103Q)mCFP cell line, aggregate imaging, at 2 µM; inhibition of aggregation: stronger effect = higher value; nuclei count: measured here: cell count, toxicity.
The nature of assay [3]: inhibitors of E-selectin induction by TNFa, primary screen, imaging, HUVEC, immunofluorescence, MLSMR starter and 10KST1 sets (AID 487).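 As to inhibition: signal is fraction of cell area covered by stained E-selectin grains.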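 As to nuclei count: 100% = median nuclei count of all wells on the same plate.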 The conditions noted are these: HUVEC TNFalpha-induced E-selectin immunofluorescence imaging, at 2 µM; inhibition: stronger effect = higher value; nuclei count: measured here: cell number, toxicity.
Assay [4] addresses Voltage-gated potassium channel subunit beta-2 (Rattus norvegicus) (UniProt P62483). Briefly: KvBeta enzyme negative modulators, primary screen, biochemical, NADPH fluorescence (AID 622;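 active = fluorescence slope higher than the sample average by over 3 SD, cut at about -0.22 in these data, passing the limit was not always enough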;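 also: slope of raw intensity against log time taken from 70 to 1610 s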). The conditions noted are these: recombinant KvBeta, 4-cyanobenzaldehyde reduction, at 10 µM, stronger effect = higher value.
Assay [5] shares this target. Briefly: KvBeta positive modulators, primary screen, biochemical, NADPH fluorescence (AID 623;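 active = NADPH fluorescence slope more negative than the mean of all samples by about 3 SD, 99.7% confidence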;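 also: fluorescence intensity change per second fitted from 20 to 320 s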). The settings on record: Recombinant KvBeta, NADPH fluorescence decrease slope, 10 min; at 10 µM; stronger effect = lower value.
For assay [6], the target named is Alpha-2C adrenergic receptor (Homo sapiens) (UniProt P18825). Nature of the assay: modulators of alpha2C/GIRK thallium flux, primary screen, cell-based, HEK293 alpha2C/GIRK1/2 (AID 624;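 active = fluorescence slope after compound addition differing from the mean of all screened samples at 99.7% confidence, in either direction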;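 also: slope of fluorescence ratio to pre-addition baseline per second over 15 to 24 s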). The conditions noted are these: thallium flux BTC fluorescence, at 10 µM, actives lie on both sides.
The nature of assay [7]: inhibitors of larval lipid processing in zebrafish, primary screen, whole organism, PED6 fluorescence, gall bladder and intestine (AID 686;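 active = a full or partial loss of lipid-probe fluorescence in the fish gall bladder, intestine or both, judged by eye; inactive = no fluorescence loss, or compound toxic to the fish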;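 also: larvae 5 to 7 days old with five fish per well; signal comes from phospholipase A2 cleavage of quenched PED6 carried via bile; overnight exposure to compound and PED6 before scoring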). The settings on record: Zebrafish larvae PED6 lipid processing, fluorescence scoring; screened at 20 µM (by protocol). A digest of the protocol:
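Test system – live zebrafish larvae aged 5-7 days, whole organism · Buffer or medium – E3 fish medium · Reagent – quenched phospholipase substrate PED6, 100 nM final, ingested by larvae · Doses – 20 µM single dose · Incubation – overnight compound and PED6 incubation · Technique – visual fluorescence microscopy scoring of gall bladder, gut · Read-out basis – visual per-well fluorescence inhibition score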

A short description of assay [8]: inhibitors of Sendai virus-induced IRF3 signaling, primary screen, TLR/RLR signaling modifier project, cell-based, Sendai virus stimulus, luciferase, 10K MLSCN set (AID 602276;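 active = inhibition at or above 50% at 10 µM; inactive = inhibition below 50%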;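 also: firefly luciferase from ISG56 promoter only with Renilla not read in this screen; 0% = Sendai virus plus DMSO and 100% = medium plus DMSO without virus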). The settings on record: HEK293 RL24 IRF3 luciferase reporter, at 10 µM, stronger effect = higher value.
Assay [9] can be described thus: inhibitors of poly I:C-induced TLR3 signaling, primary screen, cell-based, poly I:C stimulus, luciferase, 10K MLSCN set (AID 602277;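 active = inhibition of the reporter signal at or above 50%; inactive = inhibition below 50%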). The settings on record: HEK293-TLR3 RL24 IRF3 luciferase reporter, at 10 µM, stronger effect = higher value. (A reporter such as luciferase makes a cellular process visible.)

Chain of Alpha-2C adrenergic receptor (Homo sapiens) (P18825 whole entry, looked up): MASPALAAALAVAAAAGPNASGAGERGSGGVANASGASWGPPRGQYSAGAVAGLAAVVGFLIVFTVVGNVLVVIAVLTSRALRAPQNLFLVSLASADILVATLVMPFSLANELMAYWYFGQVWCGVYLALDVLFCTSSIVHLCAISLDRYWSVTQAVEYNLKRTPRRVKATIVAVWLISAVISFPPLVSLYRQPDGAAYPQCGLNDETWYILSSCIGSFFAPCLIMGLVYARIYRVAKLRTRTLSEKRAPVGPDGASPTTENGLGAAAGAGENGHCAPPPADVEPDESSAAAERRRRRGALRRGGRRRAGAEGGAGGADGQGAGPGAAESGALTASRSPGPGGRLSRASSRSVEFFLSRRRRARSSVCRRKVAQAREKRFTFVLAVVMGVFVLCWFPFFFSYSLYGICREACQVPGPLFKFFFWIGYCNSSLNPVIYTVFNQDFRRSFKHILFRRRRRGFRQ
Chain of Voltage-gated potassium channel subunit beta-2 (Rattus norvegicus) (P62483 whole entry, looked up): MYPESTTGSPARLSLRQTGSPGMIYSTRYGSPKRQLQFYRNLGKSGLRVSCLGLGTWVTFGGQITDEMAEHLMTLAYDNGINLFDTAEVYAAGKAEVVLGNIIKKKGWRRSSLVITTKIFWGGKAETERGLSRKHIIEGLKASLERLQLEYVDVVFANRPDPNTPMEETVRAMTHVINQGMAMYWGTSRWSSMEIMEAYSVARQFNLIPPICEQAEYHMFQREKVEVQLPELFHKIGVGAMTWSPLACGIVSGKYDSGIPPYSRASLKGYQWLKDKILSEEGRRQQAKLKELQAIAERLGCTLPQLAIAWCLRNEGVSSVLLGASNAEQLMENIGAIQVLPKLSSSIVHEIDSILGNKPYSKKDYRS

For `CCOC(=O)n1c(=O)oc2cc(S(=O)(=O)N3CCCCC3)ccc21`, in assay [1], the cell count came to 419. In addition, the inhibition in [1] is 14.8% (inactive); in assay [3] it was 35.2% (inactive); in assay [8], 8.09% (inactive); in assay [9], 16.3% (inactive). Further, the inhibition of aggregation in assay [2] is -1% (inactive). Further, the nuclei count in assay [2] amounted to 103%; in assay [3] it was 81.5%. For the same compound, the fluorescence slope in [4] was -0.294 (inactive). Moreover, in assay [5], the NADPH fluorescence slope was -1.1e-05 (inactive). In addition, in assay [6], the slope was 0.00583 (inactive). Moreover, in assay [7], the result was inactive.

Regarding `O=C(NCc1ccco1)c1cccc(S(=O)(=O)N2CCCCC2)c1`, in assay [1], the cell count was 323. Besides, the inhibition was -3.6% (inactive) in assay [1], -87.1% (inactive) in assay [3], -13.9% (inactive) in assay [8] and -7.47% (inactive) in assay [9]. For the same compound, in [2], the inhibition of aggregation was -3.2% (inactive). Also, the nuclei count in assay [2] was determined as 112%; in assay [3], 120%. In addition, the fluorescence slope in [4] is -0.462 (inactive). For the same compound, the NADPH fluorescence slope in assay [5] is 3.8e-05 (inactive). Further, in assay [6], the slope is 0.00571 (inactive). In addition, the compound was called inactive in [7].

Turning to `COCCNC(=O)NC(=O)COC(=O)Cc1ccc2c(c1)OCCO2`, the cell count in [1] was 376. The inhibition was 5.1% (inactive) in [1], -127% (inactive) in assay [3], 17% (inactive) in [8] and 16.3% (inactive) in assay [9]. In assay [2], the inhibition of aggregation is -11.9% (inactive). Moreover, the values for the nuclei count in assay [2] and in [3] were 109% and 110%, respectively. Further, the fluorescence slope in assay [4] was -0.418 (inactive). The NADPH fluorescence slope in assay [5] is -6.4e-05 (inactive). Besides, the slope in [6] is 0.00538 (inactive). Besides, the call in assay [7] was inactive.

`CCOC(=O)c1cnc(-n2nc(C)cc2C)nc1N1CC(C)OC(C)C1` (stereo not drawn): the cell count in assay [1] turned out to be 654. The inhibition in assay [1] was -15.5% (inactive); in assay [3], -1.6% (inactive); in assay [8] it was -6.36% (inactive); in assay [9], 6.34% (inactive). For the same compound, the inhibition of aggregation in assay [2] is 29.7% (inactive). Also, the nuclei count turned out to be 69.8% in [2] and 96.9% in assay [3]. The fluorescence slope in assay [4] is -0.411 (inactive). Further, the NADPH fluorescence slope in assay [5] is -3.9e-05 (inactive). Also, the slope in assay [6] was 0.00483 (inactive). Further, in [7], the compound was called inactive.

Turning to `CCCC(OC(=O)CN1C(=O)COc2ccccc21)C(=O)NC1CCCC1` (stereo not drawn), in assay [1], the cell count was 637. The inhibition in assay [1] is 5.5% (inactive); in assay [3] it was -88% (inactive); in assay [8], 20.6% (inactive); in [9], 23.6% (inactive). The inhibition of aggregation in [2] was 1.5% (inactive). For the same compound, the nuclei count was 129% in [2] and 106% in assay [3]. In addition, the fluorescence slope in [4] is -0.434 (inactive). Besides, the NADPH fluorescence slope in [5] is -1.6e-05 (inactive). Besides, the slope in [6] was 0.00522 (inactive). The compound was called inactive in assay [7].

With `COc1cc2c(cc1OC)C(/C(C#N)=N\O)=NC(C)(C)C2`, in assay [1], the cell count amounted to 635. Moreover, the inhibition in [1] is -39.6% (inactive); in [3], 33% (inactive); in assay [8], 13.5% (inactive); in assay [9] it was 13.6% (inactive). In [2], the inhibition of aggregation is 2.8% (inactive). Further, the values for the nuclei count in assay [2] and in assay [3] were 107% and 96.2%, respectively. The fluorescence slope in assay [4] was -0.432 (inactive). Also, the NADPH fluorescence slope in assay [5] is -2e-05 (inactive). In assay [6], the slope was 0.0058 (inactive). Further, in assay [7], the outcome was inactive.

For the compound `COCCCN1C(=O)C(=O)/C(=C(/O)c2ccc(OC)cc2)C1c1ccc(O)c(OC)c1` (stereo not drawn), the cell count in assay [1] stood at 499. For the same compound, the inhibition in [1] is -14.9% (inactive); in assay [3], 25.3% (inactive); in assay [8], 4.25% (inactive); in assay [9] it was -6.14% (inactive). Further, the inhibition of aggregation in assay [2] was -10% (inactive). Moreover, the nuclei count stood at 101% in [2] and 98.6% in assay [3]. The fluorescence slope in assay [4] was -0.39 (inactive). Further, the NADPH fluorescence slope in [5] is -2.6e-05 (inactive). Moreover, in assay [6], the slope is 0.00521 (inactive). The result in [7] was inactive.

For `CCN(CC)C(=O)C1CCN(CC2CC=CCC2)CC1` (stereo not drawn), the cell count in [1] worked out at 377. Moreover, the inhibition in assay [1] was -8.2% (inactive); in assay [3], -22.3% (inactive); in assay [8], -1.94% (inactive); in [9] it was 9.42% (inactive). Further, in [2], the inhibition of aggregation is 12.3% (inactive). Besides, the nuclei count in assay [2] worked out at 110%; in assay [3] it was 76.6%. Moreover, in assay [4], the fluorescence slope was -0.361 (inactive). For the same compound, in assay [5], the NADPH fluorescence slope was 2.7e-06 (inactive). Further, the slope in [6] was 0.00638 (inactive). For the same compound, the compound was classed as inactive in assay [7].

Regarding `COC(=O)Cc1cc(=O)n(-c2ccccc2)[nH]1`, the cell count in assay [1] came out at 435. Besides, the inhibition in assay [1] is 3.1% (inactive); in assay [3], -67.7% (inactive); in assay [8] it was 17.9% (inactive); in assay [9] it was 21.3% (inactive). Also, the inhibition of aggregation in assay [2] was -18.2% (inactive). Moreover, the nuclei count in [2] was determined as 106%; in assay [3], 111%. The fluorescence slope in assay [4] is -0.379 (inactive). In addition, in assay [5], the NADPH fluorescence slope was -1.8e-05 (inactive). Further, the slope in assay [6] is 0.00454 (inactive). For the same compound, the result in [7] was inactive.

Turning to `O=C(NC1CCCC1)C(NS(=O)(=O)c1cccc2nsnc12)c1ccccc1` (stereo not drawn), the cell count in assay [1] was 309. Further, the inhibition was -16.3% (inactive) in assay [1], -22.2% (inactive) in assay [3], 17.9% (inactive) in assay [8] and 17.3% (inactive) in [9]. Also, in assay [2], the inhibition of aggregation was 2.5% (inactive). Also, the nuclei count came out at 103% in [2] and 109% in assay [3]. Also, the fluorescence slope in assay [4] was -0.329 (inactive). For the same compound, in assay [5], the NADPH fluorescence slope was 1.1e-05 (inactive). For the same compound, the slope in assay [6] is 0.0045 (inactive). Further, the result in assay [7] was inactive.

For the compound `CN1CCN(c2ccc(Cl)cc2NC(=O)c2cccc(S(=O)(=O)N(C)C)c2)CC1`, the cell count in [1] came out at 378. Also, the inhibition in [1] was 0.5% (inactive); in assay [3], 14.4% (inactive); in assay [8], 6.8% (inactive); in [9], 12.4% (inactive). The inhibition of aggregation in assay [2] is -6.9% (inactive). Moreover, the results for the nuclei count in assay [2] and in [3] were 133% and 88.8%, respectively. The fluorescence slope in assay [4] was -0.373 (inactive). In addition, in assay [5], the NADPH fluorescence slope is -2e-05 (inactive). Moreover, in [6], the slope was 0.00491 (inactive). Moreover, in assay [7], the result was inactive.

As to `CN(C)C(=O)COc1ccc2cc(-c3ccccc3)c(=O)oc2c1`, the cell count in assay [1] is 300. Also, the inhibition was -4% (inactive) in assay [1], -75.1% (inactive) in [3], -24.2% (inactive) in [8] and 98.1% (active) in assay [9]. Also, in assay [2], the inhibition of aggregation was 14.5% (inactive). The results for the nuclei count in assay [2] and in assay [3] were 89.5% and 146%, respectively. The fluorescence slope in [4] is -0.00785 (inactive). Further, in assay [5], the NADPH fluorescence slope is 0 (inactive). Further, the slope in assay [6] is 0.0053 (inactive). Besides, the outcome in [7] was inactive.

As to `COc1ccccc1N1CCN(C(=O)c2cc(-c3ccc(Cl)c(Cl)c3)on2)CC1`, the cell count in assay [1] turned out to be 430. The inhibition is 5.1% (inactive) in assay [1], -17.9% (inactive) in [3], 1.29% (inactive) in assay [8] and -2.55% (inactive) in assay [9]. The inhibition of aggregation in [2] was -5.8% (inactive). Moreover, the nuclei count in assay [2] is 97.3%; in assay [3], 102%. Also, the fluorescence slope in assay [4] is -0.407 (inactive). The NADPH fluorescence slope in assay [5] is -7.4e-05 (inactive). Besides, the slope in [6] was 0.00441 (inactive). The outcome in [7] was inactive.

For the compound `CCOC(=O)c1c(C)oc2ccc(NS(=O)(=O)c3ccc4c5c(cccc35)C(=O)N4)cc12`, the cell count in [1] was 429. The inhibition in [1] is 6.5% (inactive); in assay [3], -185% (inactive); in assay [8], 21.2% (inactive); in assay [9], 2.01% (inactive). Further, in assay [2], the inhibition of aggregation is -5.8% (inactive). Moreover, the nuclei count in [2] is 99%; in assay [3], 114%. Besides, the fluorescence slope in assay [4] was -0.223 (inactive). Further, in assay [5], the NADPH fluorescence slope was -1.1e-05 (inactive). In addition, the slope in [6] was 0.00563 (inactive). Further, the call in [7] was inactive.
